Results as given in ChEMBL document CHEMBL1139305, “Design, synthesis and pharmacological screening of novel antihypertensive agents using hybrid approach” (Bioorg Med Chem, 2009).
Values after ≈ are worked out from the molar mass of the structure shown. Active and inactive are the calls of the source. No cut-off for these calls is given here.

Key:
[1] = tested on: Rattus norvegicus; test: Effect on heart rate in anesthetized Wistar rat assessed as number of Q-T-intervals at 40 mg/kg, ip after 45 mins by electrocardiography; type: functional; details: route intraperitoneal
Method in brief: (§1)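 Wistar rats (250–300 g) anaesthetised with thiopental 60 mg/kg ip, then given compound ip at 40 mg/kg in 0.5% aqueous methyl cellulose. ECG recorded by transducer, with heart rate (beats/min) and P–Q, QRS and Q–T intervals (ms) taken at 0, 15, 30, 45 and 60 min after dosing.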

[2] = tested on: Rattus norvegicus; test: Effect on heart rate in anesthetized Wistar rat assessed as number of P-Q-intervals at 40 mg/kg, ip after 45 mins by electrocardiography; type: functional; details: route intraperitoneal; method in brief: as §1
[3] = tested on: Rattus norvegicus; test: Effect on heart rate in anesthetized Wistar rat assessed as number of QRS complex at 40 mg/kg, ip after 45 mins by electrocardiography; type: functional; details: route intraperitoneal; method in brief: as §1
[4] = tested on: Rattus norvegicus; test: Vasorelaxation activity […] assessed as inhibition of norepinephrine-induced contraction of aorta ring at 0.1 mg/ml; type: functional
Method in brief: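 Isolated Wistar rat aorta rings in physiological salt solution at 37 °C, gassed 95% O2/5% CO2, isometric tension, 60 min equilibration. After contraction plateau, test compound (0.1 mg/mL) added cumulatively; EC50 (g/mL) derived from cumulative concentration–response curves against norepinephrine.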

[5] = organism: Rattus norvegicus; test: NO release in Wistar rat by Griess reagent assay in presence of L-cysteine relative to control
[6] = tested on: Rattus norvegicus; test: Effect on heart rate in anesthetized Wistar rat assessed as number of beats per minutes at 40 mg/kg, ip after 30 mins by electrocardiography; type: functional; details: route intraperitoneal; method in brief: as §1
[7] = tested on: Rattus norvegicus; test: Effect on heart rate in anesthetized Wistar rat assessed as number of P-Q-intervals at 40 mg/kg, ip after 30 mins by electrocardiography; type: functional; details: route intraperitoneal; method in brief: as §1
[8] = tested on: Rattus norvegicus; test: Cardiovascular effect in anaesthetized Wistar rat assessed as mean arterial pressure at 40 mg/kg, ip after 45 mins; type: functional, Artery; details: route intraperitoneal
Method in brief: (§2)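 Adult normotensive Wistar rats (250–300 g) under thiopental (60 mg/kg ip). Right carotid artery cannulated with a heparinised catheter (20 IU/mL in saline, flushed every 30 min) connected to a pressure transducer. Measurement began one hour after surgery. Compound given ip at 40 mg/kg in 0.5% methyl cellulose, with mean arterial pressure read at 0, 15, 30, 45 and 60 min.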

[9] = tested on: Rattus norvegicus; test: Effect on heart rate in anesthetized Wistar rat assessed as number of beats per minutes at 40 mg/kg, ip after 60 mins by electrocardiography; type: functional; details: route intraperitoneal; method in brief: as §1
[10] = tested on: Rattus norvegicus; test: Effect on heart rate in anesthetized Wistar rat assessed as number of QRS complex at 40 mg/kg, ip after 15 mins by electrocardiography; type: functional; details: route intraperitoneal; method in brief: as §1
[11] = tested on: Rattus norvegicus; test: Effect on heart rate in anesthetized Wistar rat assessed as number of P-Q-intervals at 40 mg/kg, ip after 15 mins by electrocardiography; type: functional; details: route intraperitoneal; method in brief: as §1
[12] = tested on: Rattus norvegicus; test: Effect on heart rate in anesthetized Wistar rat assessed as number of P-Q-intervals at 40 mg/kg, ip after 60 mins by electrocardiography; type: functional; details: route intraperitoneal; method in brief: as §1
[13] = tested on: Rattus norvegicus; test: Cardiovascular effect in anaesthetized Wistar rat assessed as mean arterial pressure at 40 mg/kg, ip after 30 mins; type: functional, Artery; details: route intraperitoneal; method in brief: as §2
[14] = tested on: Rattus norvegicus; test: Cardiovascular effect in anaesthetized Wistar rat assessed as mean arterial pressure at 40 mg/kg, ip after 15 mins; type: functional, Artery; details: route intraperitoneal; method in brief: as §2
[15] = tested on: Rattus norvegicus; test: Effect on heart rate in anesthetized Wistar rat assessed as number of beats per minutes at 40 mg/kg, ip after 15 mins by electrocardiography; type: functional; details: route intraperitoneal; method in brief: as §1
[16] = tested on: Rattus norvegicus; test: Effect on heart rate in anesthetized Wistar rat assessed as number of QRS complex at 40 mg/kg, ip after 30 mins by electrocardiography; type: functional; details: route intraperitoneal; method in brief: as §1
[17] = tested on: Rattus norvegicus; test: Effect on heart rate in anesthetized Wistar rat assessed as number of Q-T-intervals at 40 mg/kg, ip after 15 mins by electrocardiography; type: functional; details: route intraperitoneal; method in brief: as §1
[18] = tested on: Rattus norvegicus; test: Effect on heart rate in anesthetized Wistar rat assessed as number of beats per minutes at 40 mg/kg, ip after 45 mins by electrocardiography; type: functional; details: route intraperitoneal; method in brief: as §1
[19] = tested on: Rattus norvegicus; test: Cardiovascular effect in anaesthetized Wistar rat assessed as mean arterial pressure at 40 mg/kg, ip after 60 mins; type: functional, Artery; details: route intraperitoneal; method in brief: as §2
[20] = tested on: Rattus norvegicus; test: Effect on heart rate in anesthetized Wistar rat assessed as number of Q-T-intervals at 40 mg/kg, ip after 60 mins by electrocardiography; type: functional; details: route intraperitoneal; method in brief: as §1
[21] = tested on: Rattus norvegicus; test: Effect on heart rate in anesthetized Wistar rat assessed as number of Q-T-intervals at 40 mg/kg, ip after 30 mins by electrocardiography; type: functional; details: route intraperitoneal; method in brief: as §1
[22] = tested on: Rattus norvegicus; test: Effect on heart rate in anesthetized Wistar rat assessed as number of QRS complex at 40 mg/kg, ip after 60 mins by electrocardiography; type: functional; details: route intraperitoneal; method in brief: as §1
[23] = tested on: Rattus norvegicus; test: Antiarrhythmic activity in anaesthetized Wistar rat assessed as decrease in BaCl2-induced cardiac rhythm disturbance at 40 mg/kg, ip 60 mins before arrhythmogen challenge; type: functional, organism-based; parameters: dose 40 mg/kg; details: Heart
Method in brief: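 Rats (thiopental 60 mg/kg ip anaesthesia) given test compound ip at 40 mg/kg, suspended in 0.5% aqueous methyl cellulose, 60 min before iv barium chloride (32 mg/kg) to evoke arrhythmia. Scored by reduction of rhythm disturbances (premature ventricular beats, ventricular tachycardia, fibrillation) and mortality.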

| Compound | Activity [1] | Activity [2] | Activity [3] | EC50 [4] [µg/mL] | % NO release [5] [%] | Activity [6] | Activity [7] | Activity [8] [mmHg] | Activity [9] | Activity [10] | Activity [11] | Activity [12] | Activity [13] [mmHg] | Activity [14] [mmHg] | Activity [15] | Activity [16] | Activity [17] | Activity [18] | Activity [19] [mmHg] | Activity [20] | further results |
| --- | --- | --- | --- | --- | --- | --- | --- | --- | --- | --- | --- | --- | --- | --- | --- | --- | --- | --- | --- | --- | --- |
| COc1cc(/C=C2\S/C(=N/c3ccccc3)N(CC(O)CNc3ccc(C(=O)NNC(=O)CO[N+](=O)[O-])cc3)C2=O)cc(OC)c1OC (configuration not stated) | 82.2 | 57.6 | 23.2 | 60.3 (≈ 88.5 µM) | 0.32 | 293.35 | 56.2 | 62.69 | 291.2 | 21.2 | 55 | 54.8 | 73.93 | 82.81 | 301.97 | 22 | 79.6 | 277.12 | 81.25 | 83.8 | Activity [21]: 80.8; Activity [22]: 22.8 |
| Cc1ccc(/C=C2\S/C(=N/c3ccccc3)N(CC(O)CNc3ccc(C(=O)NNC(=O)CO[N+](=O)[O-])cc3)C2=O)cc1 (configuration not stated) | 74.8 | 52 | 24 | 28.2 (≈ 46.6 µM) | 0.27 | 291.92 | 51.2 | 72.21 | 297.59 | 23.2 | 49.6 | 50.2 | 79.16 | 91.1 | 303.44 | 23.6 | 72.8 | 279.98 | 88.93 | 72.2 | Activity [21]: 73.4; Activity [22]: 22.8 |
| O=C(CO[N+](=O)[O-])NNC(=O)c1ccc(NCC(O)CN2C(=O)/C(=C/c3ccccc3)S/C2=N/c2ccccc2)cc1 (configuration not stated) | 84.6 | 54.2 | 20.6 | 34.7 (≈ 58.7 µM) | 0.33 | 269.11 | 53.6 | 67.54 | 291.8 | 19.4 | 52.2 | 55.4 | 62.21 | 78.67 | 292.18 | 21.2 | 81.8 | 276.83 | 71.29 | 86.2 | Activity [23]: Active; Activity [21]: 63.2; Activity [22]: 21.6 |
| O=C(CO[N+](=O)[O-])NNC(=O)c1ccc(NCC(O)CN2C(=O)/C(=C/c3ccc(O)cc3)S/C2=N/c2ccccc2)cc1 (configuration not stated) | 77.2 | 56.2 | 22.4 | 32.4 (≈ 53.3 µM) | 0.3 | 272.68 | 56 | 63.34 | 278.31 | 20.4 | 55.2 | 54.8 | 68.96 | 79.52 | 290.03 | 21.4 | 74.8 | 258.51 | 77.31 | 74.4 | Activity [23]: Active; Activity [21]: 76; Activity [22]: 20.6 |
| O=C(CO[N+](=O)[O-])NNC(=O)c1ccc(NCC(O)CN2C(=O)/C(=C/C=C/c3ccccc3)S/C2=N/c2ccccc2)cc1 (configuration not stated) | 74.8 | 53.6 | 21.4 | 34.7 (≈ 56.2 µM) | 0.24 | 295.42 | 53.6 | 80.16 | 308.77 | 21 | 52.4 | 52.4 | 77.54 | 84.86 | 307.46 | 22.4 | 74.6 | 302.23 | 90.58 | 73.4 | Activity [21]: 75.8; Activity [22]: 20.4 |
